According to PMC4535313 (Bioorganic & medicinal chemistry letters, 2014):
Blank lines part the entries; values can stand above or below the compound they belong to.

Assays:
PLD1 = target: T1, PLD1 (Homo sapiens, UniProt Q13393); assay: Cellular PLD1 assay with Calu-1 cells; assay type: cell-based
T1 sequence (Q13393 1-1074): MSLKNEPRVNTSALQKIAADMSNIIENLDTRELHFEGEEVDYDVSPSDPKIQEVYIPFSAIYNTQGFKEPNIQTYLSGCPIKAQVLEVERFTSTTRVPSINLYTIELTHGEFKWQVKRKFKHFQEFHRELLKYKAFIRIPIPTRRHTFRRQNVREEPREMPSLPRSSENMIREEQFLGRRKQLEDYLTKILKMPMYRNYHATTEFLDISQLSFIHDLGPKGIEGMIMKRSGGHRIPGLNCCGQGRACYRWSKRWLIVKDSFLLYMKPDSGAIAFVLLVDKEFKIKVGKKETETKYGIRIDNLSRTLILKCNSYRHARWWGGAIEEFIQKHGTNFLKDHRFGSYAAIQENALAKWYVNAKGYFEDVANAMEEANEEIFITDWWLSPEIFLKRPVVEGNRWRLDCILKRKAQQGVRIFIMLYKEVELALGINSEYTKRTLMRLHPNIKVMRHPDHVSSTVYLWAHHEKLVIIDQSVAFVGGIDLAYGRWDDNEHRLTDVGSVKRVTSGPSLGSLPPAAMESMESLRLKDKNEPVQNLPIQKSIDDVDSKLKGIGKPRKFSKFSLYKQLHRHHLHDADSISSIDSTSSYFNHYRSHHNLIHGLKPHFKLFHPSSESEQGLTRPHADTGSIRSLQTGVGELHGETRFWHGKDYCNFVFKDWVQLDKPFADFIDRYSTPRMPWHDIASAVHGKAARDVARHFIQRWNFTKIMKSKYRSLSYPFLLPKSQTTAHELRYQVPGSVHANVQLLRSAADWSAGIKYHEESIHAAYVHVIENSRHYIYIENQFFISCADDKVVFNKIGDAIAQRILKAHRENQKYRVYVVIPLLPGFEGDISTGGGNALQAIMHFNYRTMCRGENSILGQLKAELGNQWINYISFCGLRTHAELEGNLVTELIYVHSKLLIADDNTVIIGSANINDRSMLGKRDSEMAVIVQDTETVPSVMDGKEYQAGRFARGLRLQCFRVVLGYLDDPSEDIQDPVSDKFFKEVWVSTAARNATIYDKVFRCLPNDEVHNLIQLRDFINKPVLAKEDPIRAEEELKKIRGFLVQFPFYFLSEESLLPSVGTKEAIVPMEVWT
Method in brief: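 Calu-1 cells used for cell-based PLD1 inhibition readout. Each IC50 determined in triplicate.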

PLD2 = PLD2 (Homo sapiens, UniProt O14939); settings: recently reported inhibitors, Fig. 1; cited from earlier work
[1] = Metabolic stability in rat microsomes; assay type: in vitro ADME

PLD2, sequence (O14939 whole entry, species assumed): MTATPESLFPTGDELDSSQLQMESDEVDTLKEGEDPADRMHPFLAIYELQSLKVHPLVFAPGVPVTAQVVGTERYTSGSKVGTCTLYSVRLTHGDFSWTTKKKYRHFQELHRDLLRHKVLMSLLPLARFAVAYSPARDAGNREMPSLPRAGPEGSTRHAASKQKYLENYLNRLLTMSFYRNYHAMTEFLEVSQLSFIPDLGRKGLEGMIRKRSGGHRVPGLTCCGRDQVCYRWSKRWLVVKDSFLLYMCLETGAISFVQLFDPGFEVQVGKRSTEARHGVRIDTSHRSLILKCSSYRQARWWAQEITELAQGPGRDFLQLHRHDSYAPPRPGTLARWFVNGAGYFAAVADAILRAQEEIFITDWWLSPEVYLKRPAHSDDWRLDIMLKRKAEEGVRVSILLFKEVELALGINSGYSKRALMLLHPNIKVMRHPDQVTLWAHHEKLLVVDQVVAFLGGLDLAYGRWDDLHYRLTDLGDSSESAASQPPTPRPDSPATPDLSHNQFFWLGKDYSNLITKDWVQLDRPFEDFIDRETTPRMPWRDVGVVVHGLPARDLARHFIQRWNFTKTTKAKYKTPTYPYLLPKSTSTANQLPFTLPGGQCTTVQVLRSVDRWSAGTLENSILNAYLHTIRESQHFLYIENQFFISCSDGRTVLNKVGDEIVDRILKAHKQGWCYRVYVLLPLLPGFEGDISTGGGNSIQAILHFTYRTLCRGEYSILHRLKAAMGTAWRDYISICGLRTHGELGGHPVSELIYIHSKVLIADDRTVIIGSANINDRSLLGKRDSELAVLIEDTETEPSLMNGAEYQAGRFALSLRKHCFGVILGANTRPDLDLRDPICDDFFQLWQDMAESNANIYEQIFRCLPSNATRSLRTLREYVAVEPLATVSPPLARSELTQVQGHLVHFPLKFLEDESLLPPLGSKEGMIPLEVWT

SMILES: CC(CNC(=O)c1ccc(F)c(F)c1)N1CCC2(CC1)C(=O)NCN2c1ccccc1 (stereo not drawn) [8f]
IC50 (PLD1): ~1000 nM

SMILES: O=C(NCCN1CCC2(CC1)C(=O)NCN2c1cccc(F)c1)c1ccc(F)c(F)c1 [compound 4]
fold PLD2 selective (PLD2): 53 fold

Clhep [1]: 70 mL/min/kg
SMILES: CC1CC(n2c(=O)[nH]c3ccccc32)CCN1CCNC(=O)c1ccc(F)cc1 (stereo not drawn) [compound 9]
